Experimental data reported in ChEMBL document CHEMBL1146203, “Acridone-based inhibitors of inosine 5'-monophosphate dehydrogenase: discovery and SAR leading to the identification of N-(2-(6-(4-ethylpiperazin-1-yl)pyridin-3-yl)propan-2-yl)-2- fluoro-9-oxo-9,10-dihydroacridine-3-carboxamide (BMS-566419)” (J Med Chem, 2007).
Active and inactive are the calls of the source. The calls are words filed in the database; no cut-off is given here.

Experiments:
CCRF-CEM = assay: Inhibition of CEM cell proliferation; format: functional, cell-based; conditions: Homo sapiens
Procedure, shortened: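 Human CEM T-lymphoblasts grown in RPMI 1640 with 10% heat-inactivated FBS and penicillin/streptomycin. Seeded at 3000 cells/well with 0.5% DMSO; compounds tested in triplicate from 10 µM top concentration in 3-fold dilutions.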

[1] = molecular target: Inosine-5'-monophosphate dehydrogenase 2 (Homo sapiens, UniProt P12268); assay: Inhibition of human IMPDH2
PBMC = assay: Inhibition of T cell proliferation in PBMC cells; format: functional, cell-based; conditions: Homo sapiens
Procedure, shortened: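 Human PBMCs isolated from heparinized whole blood by density gradient and plated at 5 × 10^4 cells/well in RPMI 1640 with 10% FBS. Stimulated with anti-CD3 OKT3 (200 ng/mL) plus soluble anti-CD28 (1 µg/mL). Compounds tested in triplicate from 3.3 µM in 3-fold dilutions with 0.5% DMSO for 72 h.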

[2] = Therapeutic index for gastrointestinal toxicity in Lewis rat adjuvant arthritis model; conditions: read-out: TI
Procedure, shortened: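 GI therapeutic index in the rat adjuvant arthritis model, calculated as the ratio of exposure (AUC) at the maximum tolerated dose for GI toxicity to the AUC at the lowest efficacious dose.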

Rattus norvegicus [3] = species on record: Rattus norvegicus; assay: Gastrointestinal toxicity in Lewis rat adjuvant arthritis model; format: organism-based; conditions: in vivo
Procedure, shortened: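 Lewis rats in the adjuvant arthritis setting were given escalating oral daily doses for up to 14 days. Animals were monitored for diarrhea and weight loss, with gross examination and histopathology (crypt cell necrosis) used to define the maximum tolerated dose for GI toxicity.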

Rattus norvegicus [4] = assay: Efficacy against Freund's complete adjuvant-induced arthritis in Lewis rat assessed as inhibition of paw swelling at 15 mg/kg, po after 21 days; format: functional, organism-based; design: dose 15 mg/kg
Procedure, shortened: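 Adjuvant arthritis induced by subcutaneous Freund's complete adjuvant at the tail base in male Lewis rats. Oral dosing once daily for 21 days from day 0, vehicle 60% PEG400/40% 0.01 N HCl, 8 rats per group. Hind paw volume measured by plethysmometry at baseline and over three weeks; increase above baseline calculated; Student's t test against the vehicle group.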

[5] = Clearance in rats at 2 mg/kg, iv; format: ADME, organism-based; design: dose 2 mg/kg, route intravenous; conditions: rat, in vivo
Procedure, shortened: (§1)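 Rat and cynomolgus monkey PK: oral dose 10 mg/kg and iv dose 2 mg/kg; oral vehicle 60% PEG400/40% HCl at pH 3. Cmax, Tmax and AUC taken from the oral arm; T1/2, MRT, Cl and Vss from the iv arm; Fpo calculated. Values are the mean ± SD of three animals.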

[6] = Volume of distribution at steady state in cynomolgus monkey at 2 mg/kg, iv; format: ADME, organism-based, Macaca fascicularis; design: dose 2 mg/kg, route intravenous; conditions: in vivo, read-out: Vdss; procedure, shortened: as §1
[7] = Bioavailability in rat at 10 mg/kg, po; format: ADME, organism-based; conditions: in vivo; procedure, shortened: as §1
Serum = assay: Protein binding in serum; format: ADME, cell-free; conditions: human
[8] = Half life in rat at 2 mg/kg, iv; format: ADME, organism-based; design: dose 2 mg/kg, route intravenous; conditions: in vivo; procedure, shortened: as §1
Cytochrome P450 3A4 = Cytochrome P450 3A4 (Homo sapiens, UniProt P08684); assay: Inhibition of CYP3A4; format: ADME
Cytochrome P450 3A4, sequence (P08684 whole entry): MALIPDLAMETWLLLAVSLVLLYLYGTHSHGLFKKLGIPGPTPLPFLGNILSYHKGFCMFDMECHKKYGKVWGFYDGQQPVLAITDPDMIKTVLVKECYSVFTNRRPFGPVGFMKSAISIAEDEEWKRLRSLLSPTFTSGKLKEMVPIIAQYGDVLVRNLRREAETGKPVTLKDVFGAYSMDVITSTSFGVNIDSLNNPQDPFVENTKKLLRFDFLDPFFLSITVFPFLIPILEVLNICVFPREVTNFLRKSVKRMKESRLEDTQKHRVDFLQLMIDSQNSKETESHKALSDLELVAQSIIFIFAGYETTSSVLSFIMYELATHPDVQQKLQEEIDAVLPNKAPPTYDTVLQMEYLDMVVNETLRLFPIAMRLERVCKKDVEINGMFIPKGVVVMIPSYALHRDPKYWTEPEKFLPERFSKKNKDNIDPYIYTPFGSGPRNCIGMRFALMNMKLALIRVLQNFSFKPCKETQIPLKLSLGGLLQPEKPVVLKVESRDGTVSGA
Procedure, shortened: (§2)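 Inhibition measured against isolated CYP enzymes.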

[9] = Clearance in cynomolgus monkey at 2 mg/kg, iv; format: ADME, organism-based, Macaca fascicularis; design: dose 2 mg/kg, route intravenous; conditions: in vivo; procedure, shortened: as §1
[10] = Cmax in cynomolgus monkey at 10 mg/kg, po; format: ADME, organism-based, Macaca fascicularis; design: dose 10 mg/kg, route oral; conditions: in vivo; procedure, shortened: as §1
Rattus norvegicus [11] = assay: Efficacy against Freund's complete adjuvant-induced arthritis in Lewis rat assessed as inhibition of paw swelling at 10 mg/kg, po after 21 days; format: functional, organism-based; design: dose 10 mg/kg
Procedure, shortened: (§3)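 Male Lewis rats; arthritis induced by subcutaneous Freund's complete adjuvant at the tail base. Oral dosing once daily for 21 days from day 0, in 60% PEG400/40% 0.01 N HCl vehicle; 8 rats per group. Hind paw volume was measured by plethysmometry at baseline and over three weeks, and the increase above baseline was calculated. Groups were compared with vehicle by Student's t test.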

[12] = Permeability across Caco-2 cells; format: ADME, cell-based; conditions: human, read-out: permeability
[13] = Volume of distribution at steady state in rat at 2 mg/kg, iv; format: ADME, organism-based; design: dose 2 mg/kg, route intravenous; conditions: in vivo, read-out: Vdss; procedure, shortened: as §1
[14] = Cmax in rat at 10 mg/kg, po; format: ADME, organism-based; design: dose 10 mg/kg, route oral; conditions: in vivo; procedure, shortened: as §1
Rattus norvegicus [15] = assay: Tmax in rat at 10 mg/kg, po; format: ADME, organism-based; design: dose 10 mg/kg, route oral; conditions: in vivo; procedure, shortened: as §1
Cytochrome P450 2D6 = Cytochrome P450 2D6 (Homo sapiens, UniProt P10635); assay: Inhibition of CYP2D6; format: ADME; procedure, shortened: as §2
Cytochrome P450 2D6, sequence (P10635 whole entry): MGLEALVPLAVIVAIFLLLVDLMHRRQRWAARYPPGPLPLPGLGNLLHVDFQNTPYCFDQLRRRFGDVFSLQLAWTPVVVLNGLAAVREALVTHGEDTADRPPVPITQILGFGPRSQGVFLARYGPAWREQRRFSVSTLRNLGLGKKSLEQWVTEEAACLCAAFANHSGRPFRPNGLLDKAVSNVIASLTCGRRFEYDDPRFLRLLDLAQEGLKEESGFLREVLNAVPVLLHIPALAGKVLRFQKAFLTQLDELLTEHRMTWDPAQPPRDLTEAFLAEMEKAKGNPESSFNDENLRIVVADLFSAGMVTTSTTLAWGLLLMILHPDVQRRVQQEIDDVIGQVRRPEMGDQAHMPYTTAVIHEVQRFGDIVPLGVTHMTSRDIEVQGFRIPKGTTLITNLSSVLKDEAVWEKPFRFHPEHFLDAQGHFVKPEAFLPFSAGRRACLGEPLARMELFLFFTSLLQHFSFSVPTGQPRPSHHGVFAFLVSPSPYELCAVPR

[16] = AUC in rat at 10 mg/kg, po; format: ADME, organism-based; design: dose 10 mg/kg, route oral; conditions: plasma; procedure, shortened: as §1
[17] = Lipophilicity, log P of the compound; format: physicochemical; conditions: octanol/water
[18] = Mean residence time in cynomolgus monkey at 2 mg/kg, iv; format: ADME, organism-based, Macaca fascicularis; design: dose 2 mg/kg, route intravenous; conditions: in vivo; procedure, shortened: as §1
Rattus norvegicus [19] = assay: Efficacy against Freund's complete adjuvant-induced arthritis in Lewis rat assessed as inhibition of paw swelling at 25 mg/kg, po after 21 days; format: functional, organism-based; design: dose 25 mg/kg; procedure, shortened: as §3
Cytochrome P450 1A2 = molecular target: T1, Cytochrome P450 1A2 (Homo sapiens, UniProt P05177); assay: Inhibition of CYP1A2; format: ADME; procedure, shortened: as §2
T1 sequence (P05177 whole entry): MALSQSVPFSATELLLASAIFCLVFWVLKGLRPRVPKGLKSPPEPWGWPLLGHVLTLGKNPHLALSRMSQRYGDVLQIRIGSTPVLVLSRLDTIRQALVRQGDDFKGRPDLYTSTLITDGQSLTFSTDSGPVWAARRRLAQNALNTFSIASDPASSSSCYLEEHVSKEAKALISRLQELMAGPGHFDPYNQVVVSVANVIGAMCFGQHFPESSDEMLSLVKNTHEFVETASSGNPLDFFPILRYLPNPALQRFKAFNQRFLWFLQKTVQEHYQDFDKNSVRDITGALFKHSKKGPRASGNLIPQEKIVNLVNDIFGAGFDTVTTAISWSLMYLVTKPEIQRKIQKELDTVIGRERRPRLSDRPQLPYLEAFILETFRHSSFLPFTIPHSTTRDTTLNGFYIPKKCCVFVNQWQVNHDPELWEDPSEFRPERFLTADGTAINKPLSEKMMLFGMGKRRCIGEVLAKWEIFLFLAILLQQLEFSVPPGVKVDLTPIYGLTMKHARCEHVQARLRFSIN

Rattus norvegicus [20] = assay: Efficacy against Freund's complete adjuvant-induced arthritis in Lewis rat assessed as inhibition of paw swelling at 50 mg/kg, po after 21 days; format: functional, organism-based; design: dose 50 mg/kg; procedure, shortened: as §3
[21] = Bioavailability in cynomolgus monkey at 10 mg/kg, po; conditions: in vivo
Cytochrome P450 2C9 = Cytochrome P450 2C9 (Homo sapiens, UniProt P11712); assay: Inhibition of CYP2C9; format: ADME; procedure, shortened: as §2
Cytochrome P450 2C9, sequence (P11712 whole entry): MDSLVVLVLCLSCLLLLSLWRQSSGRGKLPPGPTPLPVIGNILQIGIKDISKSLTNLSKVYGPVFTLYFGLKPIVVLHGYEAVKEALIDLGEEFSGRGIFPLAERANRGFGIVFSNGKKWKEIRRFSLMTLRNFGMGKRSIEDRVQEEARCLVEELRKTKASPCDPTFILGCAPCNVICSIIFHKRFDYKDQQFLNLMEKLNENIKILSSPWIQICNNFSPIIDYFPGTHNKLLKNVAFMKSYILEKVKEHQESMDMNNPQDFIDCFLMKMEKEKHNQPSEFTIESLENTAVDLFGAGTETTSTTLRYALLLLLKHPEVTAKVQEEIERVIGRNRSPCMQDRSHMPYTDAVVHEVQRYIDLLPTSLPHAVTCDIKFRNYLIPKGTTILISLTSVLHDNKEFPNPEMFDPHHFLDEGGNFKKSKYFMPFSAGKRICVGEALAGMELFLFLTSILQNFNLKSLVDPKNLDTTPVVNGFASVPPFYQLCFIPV

[22] = Half life in cynomolgus monkey at 2 mg/kg, iv; format: ADME, organism-based, Macaca fascicularis; design: dose 2 mg/kg, route intravenous; conditions: in vivo; procedure, shortened: as §1
Cytochrome P450 2C19 = Cytochrome P450 2C19 (Homo sapiens, UniProt P33261); assay: Inhibition of CYP2C19; format: ADME; procedure, shortened: as §2
Cytochrome P450 2C19, sequence (P33261 whole entry): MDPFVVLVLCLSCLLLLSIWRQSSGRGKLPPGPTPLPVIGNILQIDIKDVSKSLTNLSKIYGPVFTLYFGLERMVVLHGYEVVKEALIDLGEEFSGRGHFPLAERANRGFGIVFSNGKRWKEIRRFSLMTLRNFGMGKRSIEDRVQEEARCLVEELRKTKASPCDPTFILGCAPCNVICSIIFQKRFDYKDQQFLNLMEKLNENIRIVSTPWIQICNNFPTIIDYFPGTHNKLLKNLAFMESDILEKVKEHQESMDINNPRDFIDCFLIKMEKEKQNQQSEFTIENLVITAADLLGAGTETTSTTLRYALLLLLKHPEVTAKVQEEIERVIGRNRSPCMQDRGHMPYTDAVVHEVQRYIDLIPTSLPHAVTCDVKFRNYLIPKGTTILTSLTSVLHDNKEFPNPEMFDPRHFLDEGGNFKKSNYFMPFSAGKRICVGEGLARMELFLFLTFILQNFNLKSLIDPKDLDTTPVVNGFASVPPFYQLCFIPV

[23] = AUC in cynomolgus monkey at 10 mg/kg, po; format: ADME, organism-based, Macaca fascicularis; design: dose 10 mg/kg, route oral; conditions: plasma; procedure, shortened: as §1
[24] = Mean residence time in rat at 2 mg/kg, iv; format: ADME, organism-based; design: dose 2 mg/kg, route intravenous; conditions: in vivo; procedure, shortened: as §1

CC(C)(NC(=O)c1cc2[nH]c3ccccc3c(=O)c2cc1F)c1cccnc1
IC50 (CCRF-CEM): 420 nM | IC50 [1]: 11 nM | IC50 (PBMC): 140 nM

CN(C)S(=O)(=O)c1cccc(C(C)(C)NC(=O)c2cc3[nH]c4ccccc4c(=O)c3cc2F)c1
IC50 (CCRF-CEM): 380 nM | IC50 [1]: 7.9 nM | IC50 (PBMC): 130 nM

O=C(NCc1ccccc1)c1ccc2c(=O)c3ccccc3[nH]c2c1
IC50 [1]: 2200 nM

CC(C)(NC(=O)c1cc2[nH]c3ccccc3c(=O)c2cc1F)c1cnc2c(c1)OCCN2
IC50 (CCRF-CEM): 920 nM | IC50 [1]: 17 nM | IC50 (PBMC): 320 nM

COc1c(C)c2c(c(O)c1C/C=C(\C)CCC(=O)OCCN1CCOCC1)C(=O)OC2 [MYCOPHENOLATE MOFETIL]
selectivity ratio [2]: 6.9 | Activity (Rattus norvegicus [3]): Active | Activity (Rattus norvegicus [4]): Active

CC(C)(NC(=O)c1cc2[nH]c3ccccc3c(=O)c2cc1F)c1ccc(S(C)(=O)=O)cc1
IC50 (CCRF-CEM): 480 nM | IC50 [1]: 12 nM | IC50 (PBMC): 170 nM

CC(C)(C)NC(=O)c1ccc2c(=O)c3ccccc3[nH]c2c1
IC50 (CCRF-CEM): 3300 nM | IC50 [1]: 59 nM

COc1c(C)c2c(c(O)c1C/C=C(\C)CCC(=O)O)C(=O)OC2 [MYCOPHENOLIC ACID]
IC50 (PBMC): 130 nM

CN(C)S(=O)(=O)c1ccc(C(C)(C)NC(=O)c2cc3[nH]c4ccccc4c(=O)c3cc2F)cc1
IC50 (CCRF-CEM): 660 nM | IC50 [1]: 10 nM | IC50 (PBMC): 200 nM

CC(C)(NC(=O)c1ccc2c(=O)c3ccccc3[nH]c2c1)c1ccncc1
IC50 (CCRF-CEM): 2300 nM | IC50 [1]: 53 nM | IC50 (PBMC): 630 nM

CCN1CCN(c2ccc(C(C)(C)NC(=O)c3cc4[nH]c5ccccc5c(=O)c4cc3F)cn2)CC1
clearance [5]: 29 mL/min/kg | Vd [6]: 1.1 L/kg | bioavailability [7]: 43% | Activity (Serum): 92% | half-life [8]: 3.6 h | IC50 (Cytochrome P450 3A4): 13000 nM | clearance [9]: 3.4 mL/min/kg | Cmax [10]: 26 µM | IC50 (CCRF-CEM): 770 nM | Activity (Rattus norvegicus [11]): Active | Papp [12]: 32 ×10⁻⁶ cm/s | Vd [13]: 7.4 L/kg | Cmax [14]: 0.41 µM | Tmax (Rattus norvegicus [15]): 4 h | IC50 (Cytochrome P450 2D6): > 20000 nM | AUC [16]: 5.2 µM·h | logP [17]: 2.5 | MRT [18]: 5.5 h | IC50 [1]: 17 nM | Activity (Rattus norvegicus [19]): Active | IC50 (Cytochrome P450 1A2): > 20000 nM | IC50 (PBMC): 220 nM | Activity (Rattus norvegicus [20]): Active | bioavailability [21]: 88% | IC50 (Cytochrome P450 2C9): > 20000 nM | half-life [22]: 4 h | IC50 (Cytochrome P450 2C19): 19000 nM | AUC [23]: 102 µM·h | MRT [24]: 4.4 h

Cc1ccc(C(C)(C)NC(=O)c2cc3[nH]c4ccccc4c(=O)c3cc2F)cn1
IC50 (CCRF-CEM): 750 nM | IC50 [1]: 23 nM | IC50 (PBMC): 270 nM

CN(C)CCOc1ccc(C(C)(C)NC(=O)c2cc3[nH]c4ccccc4c(=O)c3cc2F)cc1
IC50 (CCRF-CEM): 560 nM | IC50 [1]: 20 nM | IC50 (PBMC): 210 nM
